Measured values gathered from unrelated publications.
Target: Serine/threonine-protein kinase SIK2 (SIK2, Homo sapiens, UniProt Q9H0K1)

With `Cc1cnc(Nc2ccc(C(=O)N3CCC(N4CCCC4)CC3)cc2)nc1-c1cc2ccccc2s1` the remaining binding was 16% (binding; competition with immobilised ligand; 1 µM).
`CCC(=N\O)/C(C)=C/c1ccc(F)cc1` has a remaining binding of 100% (cell-free assay; competition with immobilised ligand; 1 µM).
For `C[C@H]1CCN(c2nccc(-c3cnn4ncccc34)n2)C1`, the remaining binding was 100% (binding; 1 µM).
For `C=CC(=O)N1CCC(C(=O)NCC(=O)N2CCN(c3nc(-c4cnc(N)nc4C(F)F)nc(N4CCOCC4)n3)CC2)CC1`, the remaining binding was 96% (binding; competition with immobilised ligand; 1 µM).
`C[C@@H](c1ccc(-n2cnc3c(N)ncnc32)cc1)N1CCc2nn(C)c(Cc3ccccc3)c2C1=O` has a remaining binding of 73% (binding; competition with immobilised ligand; 0.1 µM).
`Nc1ncc2c(n1)-c1c([nH]c3ccc(C#CC4CC4)cc13)CCCC2` has a remaining binding of 81% (binding; competition with immobilised ligand; 1 µM).
`c1cncc(-c2cccc(Nc3nccc(NC4CCCCC4)n3)c2)c1` gave a remaining binding of 73% (binding; competition with immobilised ligand; 10 µM).
`O=C(c1ccc(Nc2nccc(-c3cc4ccccc4s3)n2)cc1)N1CCC(N2CCCC2)CC1` has a remaining binding of 45% (binding; competition with immobilised ligand; 1 µM).
`CC(=O)Nc1c(C(C)=O)c(=O)n(C)c2nc(-c3ccc(Cl)cc3Cl)c(-c3ccc(Cl)cc3)cc12` gave a remaining binding of 100% (cell-free assay; competition with immobilised ligand; 1 µM).
The remaining binding of `CN(C)c1nccc(-c2cnc3ncccn23)n1` is reported as 100% (binding; 1 µM).
`COc1cnc(Nc2cccc(S(N)(=O)=O)c2)nc1N1CCN(c2ccccc2)CC1` has a remaining binding of 100% (binding; competition with immobilised ligand; 1 µM).
`CNCc1ccccc1-c1csc([C@H](C)Nc2nc(C)nc3cc(OC)c(OC)cc23)c1` gave a remaining binding of 100% (cell-free assay; competition with immobilised ligand; 1 µM).
`CN(c1nccc(-c2cnn3ncccc23)n1)C1CC1` has a remaining binding of 100% (binding; 1 µM).
`c1ccc(N2CCN(Cc3nc4ccccc4[nH]3)CC2)nc1` gave a remaining binding of 100% (binding; competition with immobilised ligand; 1 µM).
`N[C@H]1CCN(c2nccc(-c3cnn4ncccc34)n2)C1` has a remaining binding of 87% (binding; 1 µM).
With `COCCOc1nc(-c2ccc(Cl)nc2)nc2c1CN(C(=O)c1ncn3ccccc13)CC2` the remaining binding was 100% (cell-free assay; competition with immobilised ligand; 0.1 µM).
For `CN(CCCC(F)(F)F)c1nccc(-c2cnn3ncccc23)n1`, the remaining binding was 99% (binding; 1 µM).
With `C[C@@H](c1cccc(C#N)c1)n1cc(Cl)cc(C(N)=O)c1=N` the remaining binding was 100% (cell-free assay; competition with immobilised ligand; 1 µM).
For `CN(C)c1nccc(-c2cnn3ncccc23)n1`, the remaining binding was 100% (binding; 1 µM).
`O=C(Nc1c[nH]nc1C(=O)NC1CCNCC1)c1cc(F)cc(F)c1` gave a remaining binding of 100% (binding; competition with immobilised ligand; 1 µM).
The remaining binding of `O=C(c1ccc(Nc2ncc(Cl)c(-c3ccc(Cl)s3)n2)cc1)N1CCC(N2CCCC2)CC1` is reported as 21% (binding; competition with immobilised ligand; 1 µM).
`F[C@@H]1CCN(c2nccc(-c3cnn4ncccc34)n2)C1` has a remaining binding of 100% (binding; 1 µM).
